Measurements published in ChEMBL document CHEMBL1124874, “Antitumor and DNA-binding properties of a group of oligomeric complexes of Pt(II) and Pt(IV)” (J Med Chem, 1990).
“And” between values parts separate entries of the source, which are not always exact repeats. Equal values may be shown once.

Tests used:
B16 = test: Antitumor efficacy against B-16 tumor cell line, activity is expressed as […] survival time (MST) at the dose of 1.6 mg/kg.; assay type: functional, organism-based; set-up: dose 1.6 mg/kg; conditions: Mus musculus
Method in brief: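 Mice bearing B-16 tumor were dosed once daily on days 1–9. Read-out was median survival time in days, with T/C relative to control MST.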

M5076 = test: Antitumor efficacy against M5076 tumor cell line, activity is expressed as […] survival time (MST) at the dose of 4.8 mg/kg.; assay type: functional, organism-based; set-up: dose 4.8 mg/kg; conditions: Mus musculus
Method in brief: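 M5076 tumor-bearing mice were dosed on days 1 and 4. Median survival time in days was recorded and T/C calculated against control MST.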

L1210 [1] = test: Antitumor efficacy against L1210 tumor cell line, activity is expressed as […] survival time (MST) at the dose of 10 mg/kg.; assay type: functional, organism-based; set-up: dose 10 mg/kg; conditions: Mus musculus
Method in brief: (§1)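 Murine L-1210 leukemia, ascitic form, with compound given on day 1 (a single ip dose on day 1 in mg/kg in one table). Activity was scored as median survival time in days, with T/C relative to untreated controls. A cisplatin positive control was run in each test.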

M5076 (mouse) = test: Antitumor efficacy against M5076 tumor cell line, activity is expressed as […] survival time (MST) at the dose of 4.8 mg/kg.
L1210 [2] = test: Antitumor efficacy against L1210 tumor cell line, activity is expressed as […] survival time (MST) at the dose of 8 mg/kg.; assay type: functional, organism-based; set-up: dose 8 mg/kg; conditions: Mus musculus; method in brief: as §1
L1210 [3] = test: Antitumor efficacy against L1210 tumor cell line, activity is expressed as […] survival time (MST) at the dose of 6 mg/kg.; assay type: functional, organism-based; set-up: dose 6 mg/kg; conditions: Mus musculus; method in brief: as §1

Q: How did the MST (B16) turn out when CISPLATIN was run?
A: 213

Q: And the MST (M5076)?
A: 166

Q: What about the Survival time as % of untreated control (T/C) (L1210 [1]) of the same sequence?
A: 193 (2×) and 200 (2×) and 186

Q: What about the MST (M5076 (mouse)) of the same sequence?
A: 200

Q: And the MST (L1210 [2])?
A: 186 and 167 and 164

Q: And the MST (L1210 [3])?
A: 150
